Results on 94 compounds are retold here after PubChem BioAssay AID504382 (The Scripps Research Institute Molecular Screening Center, 2011).

SMILES strings stand for the structures. Several values for one entry are separate records, joined by “and”; a condition that tells them apart may be missing. Equal entries are not always repeated. Among all 2,500 compounds or so, about 460 (18%) were called active. A selection follows. Unmarked numbers belong to inactive results.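 How the source made its calls: active means mean activation above a cutoff of low control average plus 3 SD from the earlier screen (cut at about 12% in these data); inactive means the rest.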

The experiment is described as follows: compound fluorescence interference without thin filaments, confirmation, artefact control for cardiac RTF calcium sensitizer project, biochemical (AID 504382). Particulars: IANBD fluorescence interference counterscreen, buffer, EC20 Ca2+; at 7.2 µM; active compounds read high; scaled: EC20 calcium 0, EC100 calcium 100. The procedure, abridged: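 Technique: fluorescence, 480/540 nm / Medium: MOPS-based buffer with KCl, MgCl2, EGTA, NTA, DTT, pH 7.2 / Probe or stimulus: calcium at EC20 level, 0.472 mM final / Repeats: triplicate wells per compound / Times: 15 min compound exposure at 25 °C / Measure: compound fluorescence interference relative to control well signal range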
As for `Cc1ccc(-c2ccc(CO)o2)cc1N`, the fluorescence artifact activation is 28.2% (active). The same measure for `O[C@@H]1CN(C2CCCCC2)CC[C@H]1N1CCN(CCc2ccccc2)CC1`: 7.79%. With `NC(=O)C1CCN(c2ccc3c(c2)S(=O)(=O)c2ccccc2C3=O)CC1`, the fluorescence artifact activation was 0.05%. For the compound `CCOC(=O)/C(=C/C=C1\Sc2cc(C)c(C)cc2N1CC)C(C)=O`, the fluorescence artifact activation was 0.02%. Next, `CCCN1C(=O)c2cccc3c(N4CCCCC4)ccc(c23)C1=O`: 0.47%; `N#C/C(=C/c1ccc(N2CCOCC2)o1)c1nc2ccccc2[nH]1`: 0.08%. `CCOC(=O)[C@H]1[C@H]2COc3ccccc3[C@@H]2N2C(=O)CN(Cc3ccc(C)cc3)C(=O)[C@@]12C`: the fluorescence artifact activation is 0.38%. Turning to `O=C(NCc1ccccc1)c1ccc(N2CCC3(CC2)CC(c2ccccc2)=NO3)c([N+](=O)[O-])c1`, the fluorescence artifact activation was -0.07%. Consider `Cc1ccc(/C=C2/NC(=O)N(Cc3ccccc3F)C2=O)s1`, for which the fluorescence artifact activation is 0.1%. In the case of `Cc1nnc(N2CCOCC2)c2nn(-c3cccc(Cl)c3)c(C)c12`, the fluorescence artifact activation is 0.16%. Next, `CCOC(=O)c1c(C)oc2c1c(C=NCCO)c(O)c1ccccc12`: 0.07%; `O=C(O)C1CCCCC1C(=O)Nc1ccc(-c2ccccc2)cc1` (centres undefined): 0.17%. Take `CCCCCCCCOc1ccc(C2OC34CCCCC3C(C#N)(C#N)C2(C#N)C(=N)O4)cc1` (centres undefined): the fluorescence artifact activation was 4.01%. `Cc1ccc(S(=O)(=O)Nc2ccc3ncccc3c2[N+](=O)[O-])cc1`: the fluorescence artifact activation is 0.33%. The same measure for `COc1ccc(-n2c(C)cc(/C=C3\SC(=S)N(Cc4ccco4)C3=O)c2C)cc1`: 91.9% (active); for `Cc1cc(Cl)ccc1OCC(=O)NCCOc1nc(N2CCOCC2)nc(N2CCOCC2)n1`: 0.1%. Next, `CCCCOc1[nH]c2nc(-c3ccco3)n(Cc3ccco3)c(=N)c2c1C#N`: 0.23%; `COc1cc2c(cc1OC)CN(Cc1cc(=O)oc3cc(C)c(C)cc13)CC2`: -0.02%.

`CCOP(=O)(OCC)/C(=N/OC(=O)c1ccc(OC)cc1)C(N)=O`: the fluorescence artifact activation is 0.15%. Consider `CCOc1ccc(N=C2NC(=O)S/C2=C\c2ccc(N(C)C)cc2)cc1`, for which the fluorescence artifact activation is 1920% (active). As for `Cc1ncc(CO)c2cc(-c3nnc(Nc4ccc5c(c4)OCO5)s3)c(=O)oc12`, the fluorescence artifact activation was 23.2% (active). The same measure for `O=C(CCc1ccc(S(=O)(=O)N2CCOCC2)cc1)OCC(=O)c1ccccc1`: 6.03%; for `CC1=C(C(=O)OCCCCCl)C(c2cc3c(cc2Br)OCO3)NC(=O)N1` (centres undefined): -0.02%; for `Cc1ccc([N+](=O)[O-])c(OCCCN2C(=O)NC(C)(C)C2=O)c1`: 0.02%. As for `CCOC(=O)C1=C(C)NC(C)=C(C(=O)OCC)C1c1ccco1`, the fluorescence artifact activation was 0.15%. In the case of `CC(CC(=O)N1CCc2ccccc21)n1cccn1` (centres undefined), the fluorescence artifact activation was 0.19%.

In the case of `CC(C)Oc1ccc(/C(O)=C2/C(=O)C(=O)N(CCN3CCNCC3)C2c2cccc([N+](=O)[O-])c2)cc1` (centres undefined), the fluorescence artifact activation was 1.8%.

With `COc1cc(/C=C(/C#N)C(=O)NCCCc2ccccc2)ccc1OCC(=O)O`, the fluorescence artifact activation was 0.24%. For `Cn1c(O)c(/C=N/NC(=O)c2cc3ccccc3cc2O)c2ccccc21`, the fluorescence artifact activation is 70% (active). The same measure for `CC(C)(C)OC(=O)[C@H](Cc1ccccc1)NC(=O)c1nc[nH]c1C(=O)NCc1ccccc1`: 4.14%. On to `CSc1nnc(N(CCC#N)CCC#N)s1`, for which the fluorescence artifact activation is 11.2%.

For `N#C/C(=C\c1ccc(N2CCOCC2)o1)c1nc2ccccc2[nH]1`, the fluorescence artifact activation was 14.2% (active). With `O=c1ccc2c(-c3ccccc3)c3ccc(O)cc3oc-2c1`, the fluorescence artifact activation was 12.3% (active). Consider `O=C(O)CCCN1C(=O)/C(=C/c2cn(-c3ccccc3)nc2-c2cccs2)SC1=S`, for which the fluorescence artifact activation is 54.1% (active).

Take `Cc1noc(C)c1S(=O)(=O)N(C)C[C@H]1Oc2ccc(NC(=O)CCC(F)(F)F)cc2C(=O)N([C@H](C)CO)C[C@@H]1C`: the fluorescence artifact activation was 0.08%. Take `CCC(CC)c1nnc(NC(=O)/C=C/c2ccco2)s1`: the fluorescence artifact activation is 0.09%. As for `O=C(O)CSc1nc2ccccc2nc1Cc1ccccc1F`, the fluorescence artifact activation is 163% (active). The same measure for `O=C(c1ccccc1)N1CCN(CC#CC2(O)CCCCC2)CC1`: -0.05%. For the compound `CN(C)C=Nc1c(Br)cc(Br)c2nonc12`, the fluorescence artifact activation was 16.1% (active). `CCC12OC(=N)C(C#N)(C1C)C(C#N)(C#N)C(c1ccccc1)O2` (centres undefined): the fluorescence artifact activation is -0.03%. For the compound `CN(C)c1ccc(/C=C2\CCC/C(=C\c3ccccc3)C2=O)cc1`, the fluorescence artifact activation is 0.02%. `O=C1c2ccccc2-c2onc3c(N4CCN(CCO)CC4)cc(N4CCN(C(=O)c5ccco5)CC4)c1c23`: the fluorescence artifact activation is 0.06%. The same measure for `O=C1/C(=C/c2cccs2)N=C(c2cccs2)N1Nc1ccccc1`: 4.3%; for `N#CC1CC(c2ccc([N+](=O)[O-])cc2)=NN1c1ccc([N+](=O)[O-])cc1` (centres undefined): 0.52%; for `CCCc1cc(=O)oc2c3c(cc(OCC(=O)N[C@@H](CSC)C(=O)O)c12)OC(C)(C)CC3`: 14.3% (active). `O=C(Cc1ccc(NC(=O)C2CCCN(C(=O)C3CCCCC3)C2)cc1)Nc1cccc(C(=O)N2CCCC2)c1` (centres undefined): the fluorescence artifact activation is 0.41%. On to `CN(C)c1ccc(N=Cc2nc(-c3ccccc3)oc2O)cc1`, for which the fluorescence artifact activation was 7.65%. Regarding `CCN(CC)c1ccc2cc(NC(=O)CCC(=O)O)c(=O)oc2c1`, the fluorescence artifact activation is 0.3%. The same measure for `Cc1ccc(-c2ccc(OC(=O)c3ccc(=O)[nH]c3)c(C)c2)cc1`: 4.65%; for `CS(=O)(=O)Nc1ccc(C2=NN(C(=O)CCCC(=O)O)C(c3cccs3)C2)cc1` (centres undefined): 16.5% (active). Take `COc1ccc(OC)c(/C=C/c2nc3ccccc3[nH]c2=O)c1`: the fluorescence artifact activation was 0.12%.

With `Cc1[nH]c(=O)c(C#N)c(C)c1Cl`, the fluorescence artifact activation was 0.06%. Consider `COC(=O)C1=NN(C(=O)c2ccc(Br)cc2)C(O)(C(C)(C)C)C1` (centres undefined), for which the fluorescence artifact activation is 1.09%. For the compound `O=C(C1=NN(c2ccccc2)C2C(=O)N(c3ccc(Cl)cc3)C(=O)C12)c1ccccc1` (centres undefined), the fluorescence artifact activation was -0.02%.

Regarding `O=C(O)c1cccc2c1C(=O)c1ccc(N3CCCC3)cc1S2(=O)=O`, the fluorescence artifact activation is -0.07%. The same measure for `C[n+]1ccc(/C=C/c2c[nH]c3ccc(F)cc23)cc1`: 0.16%. Consider `Cc1ncoc1C(=O)N1CCc2c([nH]c3ccccc23)C1C(C)(C)C` (centres undefined), for which the fluorescence artifact activation was 0.21%. As for `Cc1ccc(C2NC(=O)c3c(sc4c3CCN(C)C4)N2)s1` (centres undefined), the fluorescence artifact activation was 0%.

With `C/C(=N\NC(=O)c1ccccc1)c1ccc(NC(=O)c2cccs2)cc1`, the fluorescence artifact activation was 0.85%. Take `CN1CCC2(CC1)C1CN(C)CC=C1C(C#N)=C(N)C2(C#N)C#N` (centres undefined): the fluorescence artifact activation was -0.05% and 6.98%.

As for `COc1cccc(/C=N/c2nc3ccccc3[nH]2)c1O`, the fluorescence artifact activation was 0.01%.

In the case of `Cc1ccc(N/C=C2/Sc3ccccc3NC2=O)cc1`, the fluorescence artifact activation was 0.14%.

In the case of `CC[n+]1c(/C=C2\Sc3ccccc3N2C)ccc2cccc(C)c21`, the fluorescence artifact activation was 0.11%. Take `O=C1NC(c2cccc([N+](=O)[O-])c2)Oc2ccccc21` (centres undefined): the fluorescence artifact activation is -0.04%. In the case of `CCc1ccccc1NC(=S)NCc1cccn1C`, the fluorescence artifact activation is -0.01%.

`Cc1c2ccccc2nc2c(F)c(NCCO)c(F)c(F)c12`: the fluorescence artifact activation was 42.9% (active). Take `C=CCN1C(=O)C(Cc2cccc(Cl)c2)S/C1=N/N=C/c1ccco1` (centres undefined): the fluorescence artifact activation is 0.07%. With `Cc1ccccc1N1C(=O)c2cccc3c(N(C)CCO)ccc(c23)C1=O`, the fluorescence artifact activation is -0.04%. Regarding `CC1(C)CC(CC(=O)Nc2nccs2)(c2ccccc2)CCO1` (centres undefined), the fluorescence artifact activation was 239% (active). For `O=C(Oc1cc2oc(=O)c3c(c2cc1Cl)CCCC3)c1cccs1`, the fluorescence artifact activation is 0.11%. As to `COc1ccc(N=Nc2nc3ccc(Br)cc3n2C)cc1`, the fluorescence artifact activation is 0.16%.

Regarding `COc1ccccc1/C=[N+](\[O-])C1SC(=S)N(C)C1(C)C` (centres undefined), the fluorescence artifact activation was 0.01%. Take `COc1ccc(C2C(C(C)=O)=C(C)N=c3s/c(=C\c4cc(C)n(C)c4C)c(=O)n32)c(OC)c1` (centres undefined): the fluorescence artifact activation is 4.81%. In the case of `COc1cccc(N=C2NC(=O)/C(=C/c3cc([N+](=O)[O-])ccc3O)S2)c1`, the fluorescence artifact activation is 0.01%.

Take `Cc1cc2nc(/C(C#N)=C\c3ccc(-c4ccccc4C(=O)O)o3)[nH]c2cc1C`: the fluorescence artifact activation was 0.09%. `N#C/C(=C\c1ccc(-c2ccccc2C(=O)O)o1)c1nc2ccccc2[nH]1`: the fluorescence artifact activation was 1.15%.

Turning to `CCC(=O)Nc1ccc2oc(-c3cccnc3)nc2c1`, the fluorescence artifact activation was 77.1% (active). As to `CN1C(=CC=C2C=C(I)C(=O)C(I)=C2)C(C)(C)c2ccccc21`, the fluorescence artifact activation was 0.22%. The same measure for `CC(OC(=O)c1c2c(nc3ccccc13)/C(=C\c1ccc3c(c1)OCO3)CCC2)C(=O)Nc1ccc(S(N)(=O)=O)cc1` (centres undefined): 0.03%.

In the case of `C[C@H](O)C(=O)C1=Nc2c(nc(N)[nH]c2=O)NC1`, the fluorescence artifact activation is 0.04%. In the case of `COc1ccc(OC)c2[nH]c(=O)c(CCNS(=O)(=O)c3ccc(Cl)cc3)cc12`, the fluorescence artifact activation was -0.04%. As to `CSc1nnnn1-c1c(C)cc(C)cc1C`, the fluorescence artifact activation was 0.04%. As to `CCOC(=O)C1CCCN(C2=NC(=O)/C(=C/c3ccc(O)c(OC)c3)S2)C1` (centres undefined), the fluorescence artifact activation is 0.04%. The same measure for `Cc1cc(C)n(C2CCCCC2OC(=O)CCc2ccccc2)n1` (centres undefined): 13% (active); for `CCC(=O)N/C(=N/c1nc(C)cc(C)n1)Nc1ccccc1`: 0.29%; for `COC(=O)c1c(NC(=O)c2ccnn2C)sc(C)c1C`: 0.09%. Consider `Cc1cc(C=C2C(=O)CCCC2=O)c(C)n1-c1ccccc1`, for which the fluorescence artifact activation is 0.05%.

As to `O=C1S/C(=C\c2ccc(N3CCOCC3)o2)C(=O)N1c1ccccc1`, the fluorescence artifact activation was 22.4% (active). As for `Cc1nc2c(C#N)cnn2c2c1CCN(Cc1ccccc1)N2C`, the fluorescence artifact activation was 138% (active). Regarding `NC(=S)Nc1c(Cl)cccc1Cl`, the fluorescence artifact activation is -0.03%.

For the compound `COc1ccc(Sc2ccc(-c3nc4cnccn4c3NC3CCCCC3)cc2OC)cc1`, the fluorescence artifact activation is 0.04%. As to `O=[N+]([O-])c1ccc(N2N=C(c3ccccc3)CC2c2ccccc2O)cc1` (centres undefined), the fluorescence artifact activation was 47.5% (active). With `CN1CCN(CCNC(=O)Nc2ccc(Cl)cc2)CC1`, the fluorescence artifact activation is 3.25%. As for `C=C1CCN(C(CC(C)C)C(=O)OC)S(=O)(=O)c2ccccc21` (centres undefined), the fluorescence artifact activation is 0.08%.
